These results are taken from ChEMBL document CHEMBL4350954, “Identification of Thienopyrimidine Scaffold as an Inhibitor of the ABC Transport Protein ABCC1 (MRP1) and Related Transporters Using a Combined Virtual Screening Approach” (J Med Chem, 2019).

Where only a bound is given, the exact number is not on record here.

The target in data set [1] is Multidrug resistance-associated protein 1 (Homo sapiens, UniProt P33527). The data set can be described thus: Inhibition of ABCC1 in human H69AR cells preincubated for 30 mins followed by calcein-AM addition measured at 60 secs time interval by fluorescence assay. In kind it is cell-based. In short, it runs like this: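 Calcein AM accumulation assay in H69AR small-cell lung cancer cells, which express only ABCC1. Inhibited efflux lets calcein AM build up intracellularly, where esterases cleave it to fluorescent calcein. The screen used 10 µM, scaled to a standard ABCC1 inhibitor at 10 µM as 100%. Hits reaching ≥20% inhibition (+SEM) went on to IC50 curves, constrained to that 100% maximum. Values are means of ≥3 independent experiments in duplicate ± SEM.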
Sequence of Multidrug resistance-associated protein 1 (P33527 whole entry): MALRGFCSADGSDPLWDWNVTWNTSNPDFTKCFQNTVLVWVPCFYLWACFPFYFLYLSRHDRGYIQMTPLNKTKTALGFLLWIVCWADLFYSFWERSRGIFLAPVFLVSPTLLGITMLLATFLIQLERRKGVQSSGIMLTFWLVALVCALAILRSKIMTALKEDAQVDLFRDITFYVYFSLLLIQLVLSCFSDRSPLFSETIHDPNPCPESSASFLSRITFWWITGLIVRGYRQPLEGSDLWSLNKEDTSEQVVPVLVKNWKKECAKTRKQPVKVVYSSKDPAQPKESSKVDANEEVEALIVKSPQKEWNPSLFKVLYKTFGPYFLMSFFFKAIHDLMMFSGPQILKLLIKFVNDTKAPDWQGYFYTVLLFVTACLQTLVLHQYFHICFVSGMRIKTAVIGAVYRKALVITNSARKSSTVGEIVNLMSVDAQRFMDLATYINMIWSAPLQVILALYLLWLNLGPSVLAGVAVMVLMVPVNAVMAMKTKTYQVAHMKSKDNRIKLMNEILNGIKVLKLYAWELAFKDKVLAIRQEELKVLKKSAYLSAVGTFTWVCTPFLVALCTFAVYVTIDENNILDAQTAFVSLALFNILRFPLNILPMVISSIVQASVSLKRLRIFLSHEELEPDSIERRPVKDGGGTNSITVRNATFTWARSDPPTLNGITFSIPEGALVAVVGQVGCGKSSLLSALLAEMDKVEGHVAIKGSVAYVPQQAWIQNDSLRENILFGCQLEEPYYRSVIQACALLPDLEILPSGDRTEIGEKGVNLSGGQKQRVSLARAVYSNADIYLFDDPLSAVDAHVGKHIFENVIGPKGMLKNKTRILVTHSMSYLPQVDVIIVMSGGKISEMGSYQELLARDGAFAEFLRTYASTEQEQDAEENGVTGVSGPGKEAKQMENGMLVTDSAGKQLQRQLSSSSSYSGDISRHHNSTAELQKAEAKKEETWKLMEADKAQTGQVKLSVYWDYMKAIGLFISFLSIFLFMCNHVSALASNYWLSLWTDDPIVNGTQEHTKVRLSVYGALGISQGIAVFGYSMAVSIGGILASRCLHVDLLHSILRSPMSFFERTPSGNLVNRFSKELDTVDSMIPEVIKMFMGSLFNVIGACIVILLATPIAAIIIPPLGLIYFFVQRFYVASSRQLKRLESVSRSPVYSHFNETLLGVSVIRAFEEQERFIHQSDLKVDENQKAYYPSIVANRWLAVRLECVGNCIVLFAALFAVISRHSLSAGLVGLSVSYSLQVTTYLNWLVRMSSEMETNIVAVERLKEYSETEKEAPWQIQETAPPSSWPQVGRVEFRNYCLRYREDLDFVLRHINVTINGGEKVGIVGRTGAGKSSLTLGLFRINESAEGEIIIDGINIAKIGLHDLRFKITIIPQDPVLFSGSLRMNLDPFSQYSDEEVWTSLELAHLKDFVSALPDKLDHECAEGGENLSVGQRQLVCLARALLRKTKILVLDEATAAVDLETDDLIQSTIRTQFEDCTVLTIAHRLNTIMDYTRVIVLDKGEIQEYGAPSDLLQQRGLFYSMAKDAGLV

Data set [2] has as its target T1, ABCG2 (BCRP) (Homo sapiens, UniProt Q9UNQ0).
T1 sequence (Q9UNQ0 whole entry): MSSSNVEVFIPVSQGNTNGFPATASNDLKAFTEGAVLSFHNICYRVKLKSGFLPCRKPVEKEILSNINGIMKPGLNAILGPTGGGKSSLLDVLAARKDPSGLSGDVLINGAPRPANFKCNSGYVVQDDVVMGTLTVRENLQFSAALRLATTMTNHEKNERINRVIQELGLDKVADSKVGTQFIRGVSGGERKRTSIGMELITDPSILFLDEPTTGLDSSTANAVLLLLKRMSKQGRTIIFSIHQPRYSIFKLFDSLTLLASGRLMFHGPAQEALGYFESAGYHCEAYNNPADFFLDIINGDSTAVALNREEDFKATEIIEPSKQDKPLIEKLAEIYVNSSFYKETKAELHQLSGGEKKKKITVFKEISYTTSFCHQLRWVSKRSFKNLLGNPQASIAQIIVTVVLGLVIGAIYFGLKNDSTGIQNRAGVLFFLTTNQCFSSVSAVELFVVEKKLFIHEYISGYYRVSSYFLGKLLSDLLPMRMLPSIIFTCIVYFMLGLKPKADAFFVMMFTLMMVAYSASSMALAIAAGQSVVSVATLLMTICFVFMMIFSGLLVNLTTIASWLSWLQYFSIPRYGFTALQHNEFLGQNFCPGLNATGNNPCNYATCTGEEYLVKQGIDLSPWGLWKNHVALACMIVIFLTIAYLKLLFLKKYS
The data set is described as follows: Inhibition of ABCG2 (unknown origin) expressed in MDCK2 cells co-expressing BCRP (unknown origin) assessed as effect on pheophorbide A accumulation at 10 uM pre-incubated for 20 mins followed by pheophorbide A addition and measured after 120 mins by flow cytometric analysis relative to Ko143. The data set is classed as cell-based. Conditions: probe pheophorbide A. A digest of the protocol: (§1)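 Pheophorbide A accumulation assay in ABCG2-transfected MDCK II BCRP cells. Ko143 at 10 µM set 100% and no compound set 0%. Screening was at 10 µM; compounds reaching >20% (+SEM) got IC50 curves constrained to the Ko143 maximum at 10 µM. Values are reported as mean ± SEM.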
For orientation: Flow cytometry measures light scatter and fluorescence of single cells or particles in a stream.

The target in data set [3] is T2, Broad substrate specificity ATP-binding cassette transporter ABCG2 (Homo sapiens, UniProt Q9UNQ0).
T2 sequence (Q9UNQ0 whole entry): T1 sequence (Q9UNQ0 whole entry)
The data set is described as follows: Inhibition of ABCG2 (unknown origin) expressed in MDCK2 cells co-expressing BCRP (unknown origin) assessed as effect on pheophorbide A accumulation pre-incubated for 20 mins followed by pheophorbide A addition and measured after 120 mins by flow cytometric analysis. The data set is classed as cell-based. A digest of the protocol: as §1

In data set [4] the target is T3, ATP-dependent translocase ABCB1 (Homo sapiens, UniProt P08183). The data set is described as follows: Reversal of ABCB1-mediated multidrug resistance in human A2780/ADR cells assessed as resistance factor by measuring [GI50(resistant cell line without or with compound)/ GI50(sensitive cell line)] at 10 uM incubated for 72 hrs by MTT assay (reference value: 49). The data set is classed as cell-based. In short, it runs like this:
(§2)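 MDR reversal assay with daunorubicin at 10 nM–10 µM, alone or with test compound at 0.5, 1, 5 or 10 µM. Resistant cells were ABCB1-overexpressing A2780/ADR or MDCK II MDR1, with sensitive A2780 or MDCK II cells as comparators. Resistance factor = resistant GI50 / sensitive GI50. EC50 was derived from resistance factors versus modulator concentration. Values are from ≥3 experiments in duplicate ± SEM.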
In general terms: Formazan colour is commonly taken as a measure of viable cells.

In data set [5] the target is T3, ATP-dependent translocase ABCB1. The data set can be described thus: Reversal of ABCB1 (unknown origin)-mediated multidrug resistance in MDCK2 cells co-expressing MDR1 (unknown origin) assessed as resistance factor by measuring [GI50(resistant cell line without or with compound)/ GI50(sensitive cell line)] at 1 uM incubated for 72 hrs by MTT assay (reference value: 17). In kind it is cell-based. A digest of the protocol: as §2

For data set [6] the target is unchanged. The data set can be described thus: Reversal of ABCB1 (unknown origin)-mediated multidrug resistance in MDCK2 cells co-expressing MDR1 (unknown origin) assessed as resistance factor by measuring [GI50(resistant cell line without or with compound)/ GI50(sensitive cell line)] at 10 uM incubated for 72 hrs by MTT assay (reference value: 17). The data set is classed as cell-based. In short, it runs like this: as §2

Data set [7] has as its target T2, Broad substrate specificity ATP-binding cassette transporter ABCG2. The data set can be described thus: Reversal of ABCG2 (unknown origin)-mediated multidrug resistance in MDCK2 cells co-expressing BCRP (unknown origin) assessed as resistance factor by measuring [GI50(resistant cell line without or with compound)/ GI50(sensitive cell line)] at 0.5 uM incubated for 72 hrs by MTT assay (reference value: 27). The data set is classed as cell-based.

Data set [8] has the same target. The data set is described as follows: Reversal of ABCG2 (unknown origin)-mediated multidrug resistance in MDCK2 cells co-expressing BCRP (unknown origin) assessed as resistance factor by measuring [GI50(resistant cell line without or with compound)/ GI50(sensitive cell line)] at 1 uM incubated for 72 hrs by MTT assay (reference value: 27). The data set is classed as cell-based.

Data set [9] has the same target. The data set is described as follows: Reversal of ABCG2 (unknown origin)-mediated multidrug resistance in MDCK2 cells co-expressing BCRP (unknown origin) assessed as resistance factor by measuring [GI50(resistant cell line without or with compound)/ GI50(sensitive cell line)] at 5 uM incubated for 72 hrs by MTT assay (reference value: 27). In kind it is cell-based.

The nature of data set [10]: Growth inhibition of MDCK2 cells co-expressing MDR1 (unknown origin) incubated for 72 hrs by MTT assay. In kind it is ADME, cell-based, Canis lupus familiaris, MDCK-II. Particulars: dog. A digest of the protocol: (§3)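 MTT-based cytotoxicity assay giving GI50 of the compound alone in each listed parental, selected or transfected cell line.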
The nature of data set [11]: Growth inhibition of MDCK2 cells incubated for 72 hrs by MTT assay. In kind it is cell-based, Canis lupus familiaris, MDCK-II. Particulars: dog. In short, it runs like this: as §3
The nature of data set [12]: Growth inhibition of MDCK2 cells co-expressing BCRP (unknown origin) after 72 hrs by MTT assay. In kind it is ADME, cell-based, Canis lupus familiaris, MDCK-II. Conditions: dog. In short, it runs like this: as §3
For data set [13], the system named is ABCG2 (BCRP). The data set is described as follows: Therapeutic index, ratio of GI50 for MDCK2 cells co-expressing BCRP (unknown origin) to IC50 for ABCG2 (unknown origin) expressed in MDCK2 cells co-expressing BCRP (unknown origin). In kind it is toxicity, cell-based. Particulars: dog, read-out: TI. A digest of the protocol:
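Therapeutic ratio = GI50 from the MTT cytotoxicity assay / IC50 from the inhibition assay in the same cell line. The cell lines were H69AR (calcein AM, ABCC1), A2780/ADR (calcein AM, ABCB1) and MDCK II BCRP (pheophorbide A, ABCG2).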

Data set [14] has as its target T2, Broad substrate specificity ATP-binding cassette transporter ABCG2. The data set can be described thus: Reversal of ABCG2-mediated multidrug resistance in human MCF-7/MX cells assessed as resistance factor by measuring [GI50(resistant cell line without or with compound)/ GI50(sensitive cell line)] incubated for 72 hrs by MTT assay (reference value: 789).

T3 sequence (P08183 whole entry): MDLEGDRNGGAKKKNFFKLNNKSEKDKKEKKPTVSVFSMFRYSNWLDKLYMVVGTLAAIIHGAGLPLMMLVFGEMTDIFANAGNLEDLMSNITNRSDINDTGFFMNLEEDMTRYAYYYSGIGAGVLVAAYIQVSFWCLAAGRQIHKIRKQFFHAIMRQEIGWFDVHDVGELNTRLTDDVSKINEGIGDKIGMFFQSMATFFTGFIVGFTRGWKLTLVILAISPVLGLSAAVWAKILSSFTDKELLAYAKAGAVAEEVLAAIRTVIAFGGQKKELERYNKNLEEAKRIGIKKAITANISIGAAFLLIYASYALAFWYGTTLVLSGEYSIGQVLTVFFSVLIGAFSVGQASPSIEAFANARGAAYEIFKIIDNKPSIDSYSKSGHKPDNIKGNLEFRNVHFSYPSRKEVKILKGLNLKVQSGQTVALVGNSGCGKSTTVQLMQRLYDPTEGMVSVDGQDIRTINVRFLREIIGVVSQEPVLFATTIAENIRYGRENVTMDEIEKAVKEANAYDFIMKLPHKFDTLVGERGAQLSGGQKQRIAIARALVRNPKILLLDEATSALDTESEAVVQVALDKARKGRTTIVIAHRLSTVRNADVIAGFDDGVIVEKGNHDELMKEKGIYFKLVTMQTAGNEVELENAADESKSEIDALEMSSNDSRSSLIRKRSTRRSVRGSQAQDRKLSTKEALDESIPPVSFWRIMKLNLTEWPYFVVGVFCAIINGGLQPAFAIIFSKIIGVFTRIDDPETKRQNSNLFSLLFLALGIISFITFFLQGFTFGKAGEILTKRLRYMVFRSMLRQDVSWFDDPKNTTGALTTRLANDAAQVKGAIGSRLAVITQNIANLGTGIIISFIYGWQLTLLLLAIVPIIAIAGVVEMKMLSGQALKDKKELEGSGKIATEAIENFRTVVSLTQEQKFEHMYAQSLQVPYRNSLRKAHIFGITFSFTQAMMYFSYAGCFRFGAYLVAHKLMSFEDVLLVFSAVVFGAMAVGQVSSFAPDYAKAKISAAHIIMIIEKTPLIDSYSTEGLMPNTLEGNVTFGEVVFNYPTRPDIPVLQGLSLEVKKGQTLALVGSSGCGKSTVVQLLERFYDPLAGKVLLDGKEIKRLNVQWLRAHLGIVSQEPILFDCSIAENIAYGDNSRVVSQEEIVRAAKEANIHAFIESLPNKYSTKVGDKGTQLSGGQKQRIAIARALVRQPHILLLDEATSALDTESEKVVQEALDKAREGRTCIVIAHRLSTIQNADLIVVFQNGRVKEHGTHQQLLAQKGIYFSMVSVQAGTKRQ

For orientation: IC50 means the midpoint of a concentration-inhibition curve. The term inhibition denotes how much of the control response was suppressed. As a reminder, the GI50 is the concentration that inhibits growth by half. Take `CC1CCc2c(sc3nc(-c4cccnc4)nc(N4CCN(C(C(N)=O)c5ccccc5)CC4)c23)C1` (centres undefined): the IC50 in data set [1] is 5.04 µM; in [3], 2.38 µM. For the same compound, the inhibition at 2 h, 10 µM at ABCG2 (BCRP) [2] is no less than 20%. For the same compound, the RatioGI50 was 4.1 in [4]; 4.3 in [5]; 0.5 in data set [6]; 21 in data set [7]; 17 in data set [8]; 4.5 in data set [9]. The RatioGI50 in data set [14] is on record as 53. In addition, the GI50 at 72 h was 25 µM in [10], 27 µM in data set [11] and 16.4 µM in data set [12]. Further, the selectivity ratio in the data set on ABCG2 (BCRP) [13] worked out at 6.9.
